Consider 13 compounds from ChEMBL document CHEMBL4346667 (Eur J Med Chem, 2019).

A short description of test [1]: Antiproliferative activity against human H8 cells assessed as reduction in cell viability after 48 hrs by MTT assay. The format is functional, cell-based. A digest of the protocol:
(§1)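 Cells grown at 37 °C, 5% CO2; HeLa, HepG2, H8, HL7702 in RPMI 1640 + 10% fetal calf serum, others in high-glucose DMEM + 10% fetal calf serum. Log-phase cells seeded at 4000-12000/well by doubling time. Attached cells were given 10-fold dilutions, 100 µM to 10 nM (DMSO 0.1% v/v), for 48 h. MTT (2 mg/mL) 4 h, formazan in DMSO, A492. IC50 from triplicate means.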

The test system of test [2] is HepG2. The test is described as follows: Antiproliferative activity against human HepG2 cells assessed as reduction in cell viability after 48 hrs by MTT assay. The format is functional, cell-based. The settings on record: HepG2, 48 h. A digest of the protocol: as §1
Test [3] relates to MRC5. The test is described as follows: Antiproliferative activity against human MRC5 cells assessed as reduction in cell viability after 48 hrs by MTT assay. The format is functional, cell-based. The settings on record: MRC5, 48 h. In outline: as §1
Test [4] relates to HeLa. As to the kind of experiment: Antiproliferative activity against human HeLa cells assessed as reduction in cell viability after 48 hrs by MTT assay. The format is functional, cell-based. A digest of the protocol: as §1
Test [5] has as its system A549. The test is described as follows: Antiproliferative activity against human A549 cells assessed as reduction in cell viability after 48 hrs by MTT assay. The format is functional, cell-based. The settings on record: A549, 48 h. In outline:
as §1

The subject of test [6] is MCF7. The test is described as follows: Antiproliferative activity against human MCF7 cells assessed as reduction in cell viability after 48 hrs by MTT assay. The format is functional, cell-based. The settings on record: MCF7, 48 h. In outline:
as §1

Test [7] deals with HMEC. The test is described as follows: Antiproliferative activity against human HMEC cells assessed as reduction in cell viability after 48 hrs by MTT assay. The format is functional, cell-based. In outline: as §1
A short description of test [8]: Binding affinity to alpha/beta tubulin complex (unknown origin). Details: species or system Homo sapiens. A digest of the protocol:
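SPR assay: tubulin immobilized up to 800 mDeg (response units). Ligands were diluted two-fold from 80 µM to 2.5 µM in PBS with 0.5% (v/v) DMSO and injected at 60 µL/min for 300 s. Running buffer was PBS with 0.5% DMSO, at 25°C.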

Test [9] relates to L02. As to the kind of experiment: Antiproliferative activity against human HL7702 cells assessed as reduction in cell viability after 48 hrs by MTT assay. The settings on record: L02, 48 h. The format is functional, cell-based. In outline:
as §1

Test [10] deals with Tubulin (Homo sapiens) (UniProt P68371+Q9H4B7+P0DPH7+P68366+Q13509+Q71U36+P04350+Q3ZCM7+P07437+P68363+Q9BQE3+Q6PEY2+Q13885+Q9BVA1+Q9BUF5). As to the kind of experiment: Inhibition of tubulin polymerization in human HeLa cells assessed as contracted and rounded cells with disordered abnormal spindles and chromosomal misalignment at 500 nM after 24 hrs by immunofluorescence based confocal microscopy. The format is cell-based. A digest of the protocol:
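HeLa cells on glass coverslips were treated for 24 h at 25, 250 or 500 nM. They were fixed in 4% paraformaldehyde for 1 h and permeabilised with 0.2% Triton X-100 for 20 min. Cells were imaged by fluorescence and confocal microscopy.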

Activity calls are given as the source filed them. The rule behind the calls is not given here.

`COc1cc([C@@H]2c3cc4c(cc3[C@@H](Nc3cccc5[nH]ccc35)[C@H]3COC(=O)[C@H]23)OCO4)cc(OC)c1OC`: the IC50 in test [1] amounted to 29.2 µM; in [2], 1.8 µM; in test [3], 32.4 µM; in [4] it was 2.1 µM; in test [5], 2.4 µM; in [6], 1.3 µM. Further, the IC50 in [7] worked out at 64.2 µM; in [9] it was 33.6 µM. In addition, the Ki in [8] was 0.1 µM.
Turning to `COc1cc([C@@H]2c3cc4c(cc3[C@@H](Nc3ccc5cn[nH]c5c3)[C@H]3COC(=O)[C@H]23)OCO4)cc(OC)c1OC`, the IC50 in test [1] is 65.5 µM; in test [2], 1.9 µM; in [3] it was 53.6 µM; in test [4] it was 0.8 µM; in [5] it was 1 µM; in [6], 0.8 µM. The figures for the IC50 in test [7] and in test [9] were 52.5 µM and 38.4 µM, respectively. The same compound displayed a Ki in test [8] of 0.03 µM.
Turning to `COc1cc([C@@H]2c3cc4c(cc3[C@@H](Nc3cccc5cn[nH]c35)[C@H]3COC(=O)[C@H]23)OCO4)cc(OC)c1OC`, the IC50 in test [1] was 19.5 µM; in test [2], 6.3 µM; in [3], 35.5 µM; in test [4] it was 2.5 µM; in [5], 5.4 µM; in [6] it was 2.7 µM. The IC50 in test [7] was 43.3 µM; in test [9], 29.4 µM. In addition, the Ki in [8] is 0.12 µM.
Turning to `COc1cc([C@@H]2c3cc4c(cc3[C@@H](Nc3ccc5cccnc5c3)[C@H]3COC(=O)[C@H]23)OCO4)cc(OC)c1OC`, the IC50 came to 9.4 µM in test [1]; 4.1 µM in test [2]; 25.6 µM in [3]; 3.1 µM in [4]; 2.3 µM in test [5]; 1.4 µM in [6]. In addition, the IC50 in test [7] amounted to 73.5 µM; in test [9], 16.3 µM. In test [8], this compound had a Ki of 0.12 µM.
`COc1cc2c(c(OC)c1OC)-c1ccc(OC)c(=O)cc1[C@@H](NC(C)=O)CC2` [COLCHICINE]: the IC50 came to 6.1 µM in [1]; 5.8 µM in test [2]; 6.2 µM in [3]; 10.2 µM in test [4]; 9.7 µM in test [5]; 14.3 µM in test [6]. Besides, the IC50 in test [7] came to 8.1 µM; in test [9] it was 9.2 µM. In [8], the Ki turned out to be 0.11 µM.
`COc1cc([C@@H]2c3cc4c(cc3[C@@H](Nc3ccc5ncccc5c3)[C@H]3COC(=O)[C@H]23)OCO4)cc(OC)c1OC`: the IC50 in [1] came out at 80.2 µM; in test [2] it was 0.8 µM; in [3], 22.5 µM; in test [4], 0.7 µM; in test [5] it was 0.3 µM; in test [6], 0.6 µM. Moreover, the figures for the IC50 in [7] and in [9] were 89.2 µM and 64.3 µM, respectively. Further, in [8], the Ki amounted to 0.11 µM.
On to `COc1cc([C@@H]2c3cc4c(cc3[C@@H](Nc3ccc5[nH]ccc5c3)[C@H]3COC(=O)[C@H]23)OCO4)cc(OC)c1OC`, for which the concentration for half-maximal inhibition (IC50) in test [1] worked out at 29.2 µM; in [2] it was 0.9 µM; in test [3], 51.3 µM; in [4] it was 0.9 µM; in [5] it was 0.5 µM; in [6] it was 0.4 µM. Besides, the IC50 in test [7] came to 55.2 µM; in test [9], 43.3 µM. Further, the Ki in test [8] turned out to be 0.1 µM.
For `COc1cc([C@@H]2c3cc4c(cc3[C@@H](Nc3cccc5[nH]ncc35)[C@H]3COC(=O)[C@H]23)OCO4)cc(OC)c1OC`, the IC50 in test [1] came out at 25.6 µM; in test [2], 1.2 µM; in test [3] it was 45.6 µM; in [4] it was 1.8 µM; in test [5], 2.6 µM; in test [6], 3 µM. For the same compound, the IC50 was 60.5 µM in test [7] and 41.4 µM in [9]. Also, the Ki in [8] was 0.02 µM.
For `COc1cc([C@@H]2c3cc4c(cc3[C@@H](Nc3cccc5ncccc35)[C@H]3COC(=O)[C@H]23)OCO4)cc(OC)c1OC`, the IC50 in test [1] is 94.2 µM; in test [2], above 100 µM; in test [3], 70.8 µM; in test [4] it was above 100 µM; in [5], above 100 µM; in test [6] it was above 100 µM. Moreover, the IC50 is 79.8 µM in test [7] and 89.8 µM in test [9]. Also, the affinity in test [8] corresponds to a Ki of 0.06 µM.
In the case of `COc1cc([C@@H]2c3cc4c(cc3[C@H](O)[C@H]3COC(=O)[C@H]23)OCO4)cc(OC)c1OC` [PODOFILOX], the IC50 is 8.4 µM in test [1]; 2.4 µM in [2]; 10.6 µM in [3]; 6.9 µM in test [4]; 2.6 µM in test [5]; 2.4 µM in [6]. Moreover, the figures for the IC50 in [7] and in test [9] were 5.6 µM and 5 µM, respectively. This compound also registered a Ki in [8] of 0.27 µM. Also, the inhibition entry in test [10] is “Active”.
Take `COC(=O)Nc1nc2cc(C(=O)c3cccs3)ccc2[nH]1` [NOCODAZOLE]: the IC50 is 18 µM in test [1]; 0.4 µM in test [2]; 15.3 µM in [3]; 0.3 µM in test [4]; 0.2 µM in [5]; 0.2 µM in [6]. In addition, the IC50 in test [7] was 11.5 µM; in test [9] it was 13.5 µM. Further, the inhibition result in [10] is “Active”.
With `COc1cc([C@@H]2c3cc4c(cc3[C@@H](Nc3cccc5cc[nH]c35)[C@H]3COC(=O)[C@H]23)OCO4)cc(OC)c1OC`, the IC50 was 19.4 µM in [1]; 2.5 µM in test [2]; 38.5 µM in test [3]; 3.8 µM in [4]; 2.2 µM in test [5]; 4.8 µM in test [6]. Further, the figures for the IC50 in test [7] and in [9] were 45.5 µM and 30.5 µM, respectively. In addition, affinity in [8] was put at a Ki of 0.05 µM.
For `COc1cc([C@@H]2c3cc4c(cc3[C@@H](Nc3cccc5cccnc35)[C@H]3COC(=O)[C@H]23)OCO4)cc(OC)c1OC`, the IC50 in test [1] is 89.6 µM; in [2], 4.6 µM; in [3], 49.1 µM; in test [4], 2.7 µM; in test [5] it was 1.2 µM; in [6], 1 µM. Moreover, the IC50 turned out to be 39.2 µM in test [7] and 37 µM in [9]. The same compound gave a Ki in test [8] of 0.19 µM.
